The list is not random: actives were taken first. Their share in the collection is about 1.4%.
Dyrk1A ADPGlo – inhibitors of rat Dyrk1A kinase | ADP-Glo luminescence, NFATc1 peptide | inhibition, % at 12.5 µM | 310,000 tested, 0.43% active; in the data active = inhibition above about 50%;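 also: plate controls were vehicle with enzyme for no effect and no enzyme for full effect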
CAL PDZ FP-1 – inhibitors of human CAL PDZ peptide binding; Q9HD26; inhibition, % at 24.9 µM; purified CAL PDZ, TMR-peptide fluorescence polarization, 1 h; 300,000 tested, 0.92% active;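 active = mean inhibition of at least 30% with at least half of replicates also reaching 30%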;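 also: 0% = DMSO neutral control and 100% = excess unlabeled competitor peptide PRC23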
CAL PDZ FP-2 – blocks peptide binding to human CAL PDZ domain | Q9HD26 | purified CAL PDZ, TMR-peptide fluorescence polarization, 1 h | inhibition, % at 20 µM | 330,000 tested, 0.02% active | AID 504414;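 active = highest replicate inhibition of at least 40%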;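 also: plate controls were DMSO neutral control wells for no effect and unlabeled competitor peptide control wells for full effect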
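Test system: tagged CAL PDZ domain / Buffer or medium: sodium phosphate/NaCl buffer pH 7.4 with TCEP, IgG, Thesit / Reagent: TMR-labelled reporter peptide T*-PRC34 bound in PDZ groove / Compound dosing: single point, 20 µM / Schedule: 1 h incubation at room temperature before polarization reading / Technique: fluorescence polarization (mP) / Benchmarks: unlabelled peptide, DMSO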
ARNT-TACC3 inh – disrupts binding between human ARNT and TACC3. AlphaScreen His-ARNT PAS-B/GST-TACC3 binding, luminescence; TACC3 fragment carries E629A point mutation. inhibition, % at 9.99 µM. 390,000 tested, 0.66% active;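 active = mean inhibition of replicates at least 50% and at least half of replicates each reaching 50%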;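 also: 0% = complete ARNT plus TACC3 wells and 100% = ARNT alone without TACC3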
* marks the source's active call; other numbers are inactive results.

What do the screens show for `C=CCN1Cc2ccccc2C[C@@]2(COC(c3ccc(OCCCO)cc3)=N2)C1=O`?
ARNT-TACC3 inh: 2

Results for O=C(Nc1nc(-c2ccccn2)cs1)C1CC1 ?
Dyrk1A ADPGlo: 8; CAL PDZ FP-1: -7; CAL PDZ FP-2: -1

How did O=C1c2cccc(NCCCNCCO)c2C(=O)c2cccc(NCCCNCCO)c21 do in these assays?
Dyrk1A ADPGlo: 22; CAL PDZ FP-1: -3; CAL PDZ FP-2: 7; ARNT-TACC3 inh: 49*

How did C=CCOc1ccc(/C=C/C(=O)OCC(=O)N2CCN(S(=O)(=O)c3ccc(C)cc3C)CC2)cc1 do in these assays?
Dyrk1A ADPGlo: 3; CAL PDZ FP-1: 47*; CAL PDZ FP-2: 0

Results for Cc1[nH]c(=O)[nH]c(=O)c1/C=N/NC(=O)[C@@H](NC(=O)OC(C)(C)C)C(C)C ?
Dyrk1A ADPGlo: 23; CAL PDZ FP-1: -3; CAL PDZ FP-2: 0; ARNT-TACC3 inh: 47*

Results for CCOC(=O)CCSc1nnc(-c2cccnc2)n1-c1ccccc1OC ?
Dyrk1A ADPGlo: 5; CAL PDZ FP-1: 67*; CAL PDZ FP-2: 1; ARNT-TACC3 inh: 1

What do the screens show for `Cc1ccc(C)c(S(=O)(=O)N2CCCOC2CNC(=O)C(=O)NCCc2ccco2)c1` (configuration not stated)?
Dyrk1A ADPGlo: 5; CAL PDZ FP-1: 69*; CAL PDZ FP-2: 1; ARNT-TACC3 inh: -1

What do the screens show for `COc1cc(/C=N\NC(=O)c2sc(N)nc2C)cc(OC)c1OC`?
Dyrk1A ADPGlo: -3; CAL PDZ FP-1: 4; CAL PDZ FP-2: -2; ARNT-TACC3 inh: 49*

How did COc1ccc(NC(C)=O)cc1NC(C)c1nc2sc(C)c(C)c2c(=O)[nH]1 (configuration not stated) do in these assays?
Dyrk1A ADPGlo: 4; CAL PDZ FP-1: 59*; CAL PDZ FP-2: -2; ARNT-TACC3 inh: 3

Results for Oc1ccccc1/C=N/NC(=S)NC1CC2C=CC1C2 (configuration not stated) ?
CAL PDZ FP-1: -6; CAL PDZ FP-2: 0; ARNT-TACC3 inh: 64*

How did COCCCNC(=O)c1ccc2c3c(onc13)-c1ccccc1C2=O do in these assays?
Dyrk1A ADPGlo: 7; CAL PDZ FP-2: 0; ARNT-TACC3 inh: 31*

What do the screens show for `Cc1c(C(=O)N/N=C/c2ccncc2)no[n+]1[O-]`?
Dyrk1A ADPGlo: 15; CAL PDZ FP-2: -1; ARNT-TACC3 inh: 69*

What do the screens show for `CC(=O)Nc1ccc(NCC(=O)c2ccccc2)cc1`?
Dyrk1A ADPGlo: 1; CAL PDZ FP-1: 50*; CAL PDZ FP-2: -1; ARNT-TACC3 inh: -2

How did Cc1noc(C)c1S(=O)(=O)Nc1ccc2c(c1)C(=O)N([C@@H](C)CO)C[C@@H](C)[C@H](CN(C)C)OCCCC[C@@H](C)O2 do in these assays?
ARNT-TACC3 inh: -7

What do the screens show for `C[C@@H]1CN([C@@H](C)CO)C(=O)c2cc(NS(=O)(=O)c3ccc(F)cc3)ccc2O[C@@H](C)CCCCO[C@@H]1CN(C)C(=O)Nc1ccccc1`?
ARNT-TACC3 inh: -8

How did NC(=N\N=Cc1ccco1)/C(N)=N/N=Cc1ccco1 do in these assays?
Dyrk1A ADPGlo: -13; CAL PDZ FP-1: -1; CAL PDZ FP-2: -3; ARNT-TACC3 inh: 63*

How did Cc1cc(N)n(-c2ccc(S(N)(=O)=O)cc2[N+](=O)[O-])n1 do in these assays?
Dyrk1A ADPGlo: 3; CAL PDZ FP-1: 76*; CAL PDZ FP-2: -1; ARNT-TACC3 inh: 1

How did CC(C)NC(=O)N(C)C[C@H]1Oc2ccc(NC(=O)Nc3cccc4ccccc34)cc2C(=O)N([C@H](C)CO)C[C@@H]1C do in these assays?
ARNT-TACC3 inh: -8

What do the screens show for `Fc1ccc(-n2c(-c3ccc4ccccc4n3)n[nH]c2=S)cc1Cl`?
Dyrk1A ADPGlo: 6; CAL PDZ FP-1: 71*; ARNT-TACC3 inh: -2

What do the screens show for `COc1cc([N+](=O)[O-])cc(/C=N\NC(=O)C2COc3ccccc3O2)c1O` (configuration not stated)?
Dyrk1A ADPGlo: 7; CAL PDZ FP-1: -3; CAL PDZ FP-2: -1; ARNT-TACC3 inh: 72*

What do the screens show for `C[C@@H]1CN([C@H](C)CO)C(=O)c2cc(NS(=O)(=O)c3cn(C)cn3)ccc2O[C@H]1CN(C)Cc1ccc(C(=O)O)cc1`?
ARNT-TACC3 inh: -9

What do the screens show for `CN1CCN(C(=O)C[C@H]2C[C@@H]3c4cc(NC(=O)NC5CCCCC5)ccc4O[C@@H]3[C@H](CO)O2)CC1`?
ARNT-TACC3 inh: -10

Results for Cc1ccc(S(=O)(=O)NCC[C@H]2CC[C@H](NC(=O)Nc3ccccc3F)[C@@H](CO)O2)cc1 ?
ARNT-TACC3 inh: -14

How did C[C@@H]1CN([C@@H](C)CO)C(=O)c2cc(C#Cc3ccccc3F)cnc2O[C@H]1CN(C)C(=O)Cc1cccnc1 do in these assays?
ARNT-TACC3 inh: -1

Results for Cc1cccc(NC(=O)CCNC(=O)c2ccc(Br)cc2)c1 ?
Dyrk1A ADPGlo: -1; CAL PDZ FP-1: 47*; CAL PDZ FP-2: -1; ARNT-TACC3 inh: -3

How did CN1C[C@@H]2[C@H](c3ccccc31)[C@H](CO)N2C(=O)CN1CCOCC1 do in these assays?
ARNT-TACC3 inh: -4

Results for CSc1nc(NCCOCCO)c2sc3nc(-c4ccco4)c4c(c3c2n1)CCC4 ?
Dyrk1A ADPGlo: -3; CAL PDZ FP-1: 66*; CAL PDZ FP-2: 0; ARNT-TACC3 inh: -32

Results for O=C(O)CC(CNC(=O)C1CCCN1C(=O)OCc1ccccc1)c1ccccc1 (configuration not stated) ?
Dyrk1A ADPGlo: 3; CAL PDZ FP-1: 74*; ARNT-TACC3 inh: -5

Results for O=C(N/N=C/c1ccccc1)C(O)c1ccccc1 (configuration not stated) ?
Dyrk1A ADPGlo: -1; CAL PDZ FP-2: -4; ARNT-TACC3 inh: 4

How did OCCCNC(=S)Nc1ccc(Oc2ccccc2)cc1 do in these assays?
Dyrk1A ADPGlo: 3; CAL PDZ FP-1: -4; CAL PDZ FP-2: -2

Results for COc1ccc(OC)c(-c2csc(NC(=O)c3ccc4c(c3)OCO4)n2)c1 ?
Dyrk1A ADPGlo: -3; CAL PDZ FP-1: 80*; CAL PDZ FP-2: 1; ARNT-TACC3 inh: -3

How did Nc1nn2c(C(F)(F)F)cc(=O)[nH]c2c1N=Nc1cccc(F)c1 do in these assays?
Dyrk1A ADPGlo: 23; CAL PDZ FP-2: 1; ARNT-TACC3 inh: -2

Results for O=S(=O)(c1ccccc1)N1N=C(c2ccccc2)CC1c1ccccc1 (configuration not stated) ?
Dyrk1A ADPGlo: 3; CAL PDZ FP-1: 45*; CAL PDZ FP-2: -1; ARNT-TACC3 inh: -2

What do the screens show for `COc1ccccc1-c1ccc2n(c1=O)C[C@H]1[C@H](CO)[C@@H](C(=O)NC3CCC3)N(C(=O)C3CCC3)[C@@H]21`?
ARNT-TACC3 inh: -2

How did Nc1[nH]c(N=NC(=O)c2ccccc2)c2ccccc12 do in these assays?
Dyrk1A ADPGlo: 5; CAL PDZ FP-2: 0; ARNT-TACC3 inh: -4

Results for O=C(c1ccco1)N1CCN(Cc2cc(=O)oc3cc(O)ccc23)CC1 ?
CAL PDZ FP-1: 48*; CAL PDZ FP-2: -1; ARNT-TACC3 inh: -4

Results for Cc1ccccc1C(=O)N/N=C/c1ccccn1 ?
Dyrk1A ADPGlo: 1; CAL PDZ FP-1: -2; CAL PDZ FP-2: -2; ARNT-TACC3 inh: 12

Screens from PubChem.
